Test results published in ChEMBL document CHEMBL1938299, “Quinolinone-based agonists of S1P₁: use of a N-scan SAR strategy to optimize in vitro and in vivo activity” (Bioorg Med Chem Lett, 2012).
In brackets after ≈: the same amount, converted by molar mass.

Columns and labels:
[1] = Efflux ratio of permeability in pig LLC-PK1 cells; assay type: ADME, cell-based, Sus scrofa
In short: (§1)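 LLC-PK1 porcine proximal tubule cell monolayers; apparent permeability (Papp) of test compound through the cells measured, along with efflux ratio.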

[2] = target: T1, Sphingosine 1-phosphate receptor 1 (Homo sapiens, UniProt P21453); experiment: Agonist activity at human S1P1 receptor expressed in human U2OS cells co-expressing eGFP assessed as receptor internalization into cytoplasm using Hoechst dye staining relative to 1-(4-(6-benzylbenzofuran-2-yl)-3- fluorobenzyl)azetidine-3-carboxylic acid; assay type: functional, cell-based
[3] = Apparent permeability of the compound in pig LLC-PK1 cells; assay type: ADME, cell-based, Sus scrofa; in short: as §1
[4] = target: T1, Sphingosine 1-phosphate receptor 1; experiment: Agonist activity at human S1P1 receptor expressed in human U2OS cells co-expressing eGFP assessed as receptor internalization into cytoplasm using Hoechst dye staining; assay type: functional, cell-based
[5] = Solubility of the compound in phosphate-buffered saline at pH 7.4; assay type: physicochemical
In short: (§2)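 Compound solubility measured separately in 0.010 M aqueous HCl, in PBS at pH 7.4, and in simulated intestinal fluid.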

[6] = Solubility of the compound in simulated intestinal fluid at pH 7.4; assay type: physicochemical; in short: as §2
Rattus norvegicus [7] = experiment: Immunosuppressive activity in Lewis rat assessed as reduction in circulating peripheral lymphocyte count at 1 mg/kg, po after 24 hrs relative to control; assay type: functional; parameters: scale not given: the % may be the effect or the level left
In short: (§3)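 Female Lewis rats (N = 5/group) given a single oral dose (0.30, 1.0 or 3.0 mg/kg) in 20% Captisol or HPBCD, 1% HPMC, 1% Pluronic F68, pH 2.0 with MSA. At 24 h, blood lymphocytes were counted as percent of vehicle control and total plasma compound measured. Significance by ANOVA/Dunnett's test versus vehicle.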

[8] = Intrinsic clearance in rat liver microsomes assessed per mg of protein after 30 mins; assay type: ADME, Microsome; conditions: read-out: CLH
In short: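 Test compound incubated with rat liver microsomes for 30 min. Percent turnover measured and used to estimate intrinsic clearance.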

[9] = Solubility of the compound in 0.010 M aqueous hydrogen chloride at pH 7.4; assay type: physicochemical; conditions: in the assay text read “hydrogen chloride” for “hydrogen chloride at pH 7.4”; in short: as §2
[10] = Plasma concentration in Lewis rat at 1 mg/kg, po after 24 hrs; assay type: ADME, organism-based; parameters: dose 1 mg/kg, route oral; in short: as §3
[11] = target: T2, Sphingosine 1-phosphate receptor 3 (Homo sapiens, UniProt Q99500); experiment: Agonist activity at human S1P3 receptor expressed in CHO-K1 cells co-expressing Gq/i5 G-protein assessed as calcium mobilization by FLIPR assay; assay type: functional, cell-based
[12] = Plasma concentration in Lewis rat at 0.3 mg/kg, po after 24 hrs; assay type: ADME, organism-based; parameters: dose 0.3 mg/kg, route oral; in short: as §3
Rattus norvegicus [13] = experiment: Immunosuppressive activity in po dosed Lewis rat assessed as reduction in circulating peripheral lymphocyte count after 24 hrs; assay type: functional, organism-based; in short: as §3
Rattus norvegicus [14] = experiment: Immunosuppressive activity in Lewis rat assessed as reduction in circulating peripheral lymphocyte count at 3 mg/kg, po after 24 hrs relative to control; assay type: functional; parameters: scale not given: the % may be the effect or the level left; in short: as §3
[15] = Volume of distribution at steady state in Sprague-Dawley rat at 1 mg/kg, iv; assay type: ADME, organism-based; parameters: dose 1 mg/kg, route intravenous; conditions: in vivo, read-out: Vdss
In short: (§4)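 Single intravenous dose of 1 mg/kg in DMSO vehicle to male Sprague–Dawley rats (N = 3/group). Clearance, steady-state volume of distribution and half-life were determined from plasma levels.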

[16] = target: T2, Sphingosine 1-phosphate receptor 3; experiment: Agonist activity at human S1P3 receptor expressed in CHO-K1 cells co-expressing Gq/i5 G-protein assessed as calcium mobilization by FLIPR assay relative to S1P; assay type: functional, cell-based
In short: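 Ca2+ mobilization in CHO-K1 cells expressing hS1P3 and a chimeric Gq/i5 G-protein. Efficacy expressed as % relative to S1P; compounds not reaching >10% of control activity reported as greater than the highest concentration tested.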

[17] = Half life in Sprague-Dawley rat at 1 mg/kg, iv; assay type: ADME, organism-based; parameters: dose 1 mg/kg, route intravenous; conditions: in vivo; in short: as §4
[18] = (§5) AUC (0 to 24 hrs) in Sprague-Dawley rat at 3 mg/kg, po; assay type: ADME, organism-based, Plasma; parameters: time < 24 hr, dose 3 mg/kg, route oral; conditions: Sprague-Dawley, plasma
[19] = Plasma concentration in Lewis rat at 3 mg/kg, po after 24 hrs; assay type: ADME, organism-based; parameters: dose 3 mg/kg, route oral; in short: as §3
[20] = (§6) Clearance in Sprague-Dawley rat at 1 mg/kg, iv; assay type: ADME, organism-based; parameters: dose 1 mg/kg, route intravenous; conditions: Sprague-Dawley, in vivo; in short: as §4
Rattus norvegicus [21] = experiment: Ratio of AUC (0 to 24 hrs) at 100 mg/kg, po to AUC (0 to 24 hrs) at 3 mg/kg, po in Sprague-Dawley rat; assay type: ADME, organism-based; conditions: in vivo
In short: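 Male Sprague–Dawley rats (N = 3/group) each received a single oral dose of 3 or 100 mg/kg, in 20% Captisol, 1% HPMC, 1% Pluronic F68, adjusted to pH 2.0 with MSA.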

[22] = AUC (0 to 24 hrs) in Sprague-Dawley rat at 100 mg/kg, po; assay type: ADME, organism-based; parameters: time < 24 hr, dose 100 mg/kg, route oral; conditions: plasma
[23] = Plasma protein binding in rat; assay type: ADME, cell-free; conditions: read-out: PPB (converted)
In short: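 Rat plasma protein binding measured in vitro, with bound and free compound separated by ultracentrifugation; reported as percent bound.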

[24] = (§7) Oral bioavailability in Sprague-Dawley rat at 3 mg/kg; assay type: ADME, organism-based; conditions: Sprague-Dawley, in vivo
In short: (§8)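 Bioavailability in male Sprague–Dawley rats (N = 3/group), calculated from AUC0–∞ values obtained after a 1 mg/kg iv dose (DMSO vehicle) and a 3 mg/kg po dose (20% Captisol, 1% HPMC, 1% pluronic F68, pH 2.0 with MSA).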

Rattus norvegicus [25] = experiment: as §5; assay type: ADME, organism-based, Plasma; parameters: time < 24 hr, dose 3 mg/kg, route oral; conditions: in vivo, 24 h
Rattus norvegicus [26] = experiment: as §6; assay type: ADME, organism-based; parameters: dose 1 mg/kg, route intravenous; conditions: in vivo; in short: as §4
Rattus norvegicus [27] = experiment: as §7; assay type: ADME, organism-based; conditions: in vivo; in short: as §8

T1 sequence (P21453 whole entry): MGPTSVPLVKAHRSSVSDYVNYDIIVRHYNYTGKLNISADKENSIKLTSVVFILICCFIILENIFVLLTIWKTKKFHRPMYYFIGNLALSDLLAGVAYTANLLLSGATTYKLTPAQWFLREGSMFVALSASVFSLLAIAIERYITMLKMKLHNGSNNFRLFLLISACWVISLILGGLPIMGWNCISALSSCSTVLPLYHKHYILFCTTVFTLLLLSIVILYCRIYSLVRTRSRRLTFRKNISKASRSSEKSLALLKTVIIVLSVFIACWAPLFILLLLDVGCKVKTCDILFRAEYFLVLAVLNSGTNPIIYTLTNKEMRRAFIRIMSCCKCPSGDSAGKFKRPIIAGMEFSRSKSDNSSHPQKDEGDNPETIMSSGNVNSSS
T2 sequence (Q99500 whole entry): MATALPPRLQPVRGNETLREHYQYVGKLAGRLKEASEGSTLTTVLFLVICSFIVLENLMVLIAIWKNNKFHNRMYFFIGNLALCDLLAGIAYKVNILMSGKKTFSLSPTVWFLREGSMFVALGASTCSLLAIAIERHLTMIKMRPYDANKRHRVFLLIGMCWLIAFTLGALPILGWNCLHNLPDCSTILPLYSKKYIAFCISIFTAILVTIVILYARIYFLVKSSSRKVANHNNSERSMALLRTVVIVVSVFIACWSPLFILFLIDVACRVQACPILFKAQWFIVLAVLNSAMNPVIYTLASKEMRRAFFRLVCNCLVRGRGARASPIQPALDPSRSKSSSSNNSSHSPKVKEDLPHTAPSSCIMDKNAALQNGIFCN

SMILES | efflux ratio [1] | Efficacy [2] | Papp [3] | EC50 [4] | solubility [5] | solubility [6] | microsomal CLint [8] | solubility [9] | concentration at 24 h [10] | EC50 [11] | Activity (Rattus norvegicus [7]) | also measured
Cn1cc(C(=O)Nc2ccc(-c3ccccn3)c(C(F)(F)F)n2)c(=O)c2cnccc21 | 1 | 130% | 15 ×10⁻⁶ cm/s | 210 nM | 3 µg/mL (≈ 7.05 µM) | 5.8 µg/mL (≈ 13.6 µM) | < 14 µL/min/mg | > 200 µg/mL | 140 ng/mL | > 2500 nM | -32% | 
Cn1cc(C(=O)Nc2ccc(-c3ccncc3)c(C(F)(F)F)c2)c(=O)c2ccccc21 | 1.5 | 110% | 15 ×10⁻⁶ cm/s | 450 nM | 7.9 µg/mL (≈ 18.7 µM) | 12 µg/mL (≈ 28.3 µM) | 44 µL/min/mg | 6.4 µg/mL (≈ 15.1 µM) |  | > 2500 nM |  | 
Cn1cc(C(=O)Nc2ccc(-c3ccccn3)c(C(F)(F)F)c2)c(=O)c2cnccc21 | 1 | 100% | 16 ×10⁻⁶ cm/s | 200 nM | < 1 µg/mL | 6.7 µg/mL (≈ 15.8 µM) | 15 µL/min/mg | 120 µg/mL (≈ 283 µM) | 150 ng/mL | > 2500 nM | -32% | 
Cn1cc(C(=O)Nc2cnc(-c3ccccc3)c(C(F)(F)F)c2)c(=O)c2ccccc21 | 1.9 | 170% | 11 ×10⁻⁶ cm/s | 2900 nM | < 1 µg/mL | 13 µg/mL (≈ 30.7 µM) | < 14 µL/min/mg | < 1 µg/mL |  | > 2500 nM |  | 

Now those with a lower EC50 [4], led by results:

efflux ratio [1] | Efficacy [2] | Papp [3] | EC50 [4] | solubility [5] | solubility [6] | microsomal CLint [8] | solubility [9] | concentration at 24 h [10] | EC50 [11] | SMILES | Activity (Rattus norvegicus [7]) | also measured
1.7 | 100% | 2.2 ×10⁻⁶ cm/s | 190 nM | < 1 µg/mL | 5.9 µg/mL (≈ 13.9 µM) | < 14 µL/min/mg | < 1 µg/mL |  | > 2500 nM | Cn1cc(C(=O)Nc2ccc(-c3ccccc3)c(C(F)(F)F)c2)c(=O)c2cccnc21 |  | 
0.4 | 110% | 1.2 ×10⁻⁶ cm/s | 70 nM | < 1 µg/mL | 11 µg/mL (≈ 26 µM) | < 14 µL/min/mg | 1.3 µg/mL (≈ 3.08 µM) | 18 ng/mL | 1500 nM | Cn1cc(C(=O)Nc2ccc(-c3ccccc3)c(C(F)(F)F)c2)c(=O)c2ccccc21 | -3% | concentration at 24 h [12]: 5.5 ng/mL; Activity (Rattus norvegicus [13]): Dose-dependent effect; Activity (Rattus norvegicus [14]): -51%; Vd [15]: 11 L/kg; Efficacy [16]: 92%; half-life [17]: 15 h; AUC(0-t) at 24 h [18]: 1200 ng·h/mL; concentration at 24 h [19]: 48 ng/mL; clearance [20]: 15.5 mL/min/kg; Ratio AUC (Rattus norvegicus [21]): 4.7; AUC(0-t) at 24 h [22]: 5800 ng·h/mL; fraction unbound [23]: 0.03; bioavailability [24]: 60%
0.8 | 110% | 11 ×10⁻⁶ cm/s | 60 nM | < 1 µg/mL | 5.2 µg/mL (≈ 12.3 µM) | < 14 µL/min/mg | 12 µg/mL (≈ 28.3 µM) | 5.1 ng/mL | > 2500 nM | Cn1cc(C(=O)Nc2ccc(-c3ccccn3)c(C(F)(F)F)c2)c(=O)c2ccccc21 | 25% | 
 | 120% | < 1 ×10⁻⁶ cm/s | 42 nM | < 1 µg/mL | 2.3 µg/mL (≈ 5.43 µM) | < 14 µL/min/mg | < 1 µg/mL | 1.3 ng/mL | > 2500 nM | Cn1cc(C(=O)Nc2ccc(-c3ccccc3)c(C(F)(F)F)n2)c(=O)c2ccccc21 | 7% | 
1.2 | 130% | 2.3 ×10⁻⁶ cm/s | 41 nM | 1.6 µg/mL (≈ 3.78 µM) | 12 µg/mL (≈ 28.3 µM) | < 14 µL/min/mg | < 1 µg/mL | 9.7 ng/mL | > 2500 nM | Cn1nc(C(=O)Nc2ccc(-c3ccccc3)c(C(F)(F)F)c2)c(=O)c2ccccc21 | 6% | 
0.8 | 100% | 5.7 ×10⁻⁶ cm/s | 24 nM | < 1 µg/mL | 4.9 µg/mL (≈ 11.6 µM) | < 14 µL/min/mg | < 1 µg/mL | 350 ng/mL | > 2500 nM | Cn1cc(C(=O)Nc2ccc(-c3ccccc3)c(C(F)(F)F)c2)c(=O)c2cnccc21 | -64% | concentration at 24 h [12]: 96 ng/mL; Activity (Rattus norvegicus [13]): Dose-dependent effect; Activity (Rattus norvegicus [14]): -64%; Vd [15]: 9.2 L/kg; half-life [17]: 41 h; AUC (Rattus norvegicus [25]): 5100 ng·h/mL; concentration at 24 h [19]: 1100 ng/mL; CL (Rattus norvegicus [26]): 2.67 mL/min/kg; Ratio AUC (Rattus norvegicus [21]): 6; AUC(0-t) at 24 h [22]: 31000 ng·h/mL; fraction unbound [23]: 0.08; F (Rattus norvegicus [27]): 95%
